# APJ ag: APJ receptor agonism. CHO-K1 APJ PathHunter beta-arrestin, luminescence; 0% DMSO wells, 100% apelin. activation, % at 20 µM. actives 0.11% (n = 330,000);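 active = activation more than six SD over the plate average, tested at 20 µM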;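 note: 0% = DMSO alone and 100% = apelin-13 at 10 nM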
# Target sequence (P35414 whole entry, looked up): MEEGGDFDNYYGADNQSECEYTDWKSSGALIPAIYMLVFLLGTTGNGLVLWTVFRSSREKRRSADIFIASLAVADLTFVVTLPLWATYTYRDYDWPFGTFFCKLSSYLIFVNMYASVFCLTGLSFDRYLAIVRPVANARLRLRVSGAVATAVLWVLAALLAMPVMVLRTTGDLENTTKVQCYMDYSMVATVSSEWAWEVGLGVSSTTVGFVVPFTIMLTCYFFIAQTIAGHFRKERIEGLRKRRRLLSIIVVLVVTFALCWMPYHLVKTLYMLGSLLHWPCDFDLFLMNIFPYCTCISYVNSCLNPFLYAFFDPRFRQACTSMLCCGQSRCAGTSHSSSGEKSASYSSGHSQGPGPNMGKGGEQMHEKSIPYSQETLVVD
#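 Assay system – PathHunter CHO-K1 APJ (AGTRL-1) beta-arrestin reporter cells · Compound – one dose, 20 µM compound, 1% DMSO · Timing – compound 90 min 25 °C, reagent 1 h · Measured by – luminescence from split beta-galactosidase complementation, Galacton Star/Emerald II substrate · Measure – beta-arrestin recruitment to APJ as agonist activity, luminescent signal · Benchmarks – DMSO vs Apelin-13 10 nM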
# CXCR6 block: inhibitors of human CXCR6 receptor; CHO-K1 PathHunter CXCR6 beta-arrestin, luminescence; inhibition, % at 20 µM; actives 0.36% (n = 360,000); in the data active = inhibition above about 34%, passing the limit was not always enough;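 note: antagonist mode with CXCL16 agonist at 10 nM final; 0% = 10 nM CXCL16 with DMSO and 100% = unstimulated wells without agonist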
# CCR6 antag: CCR6 (human) receptor antagonism | inhibition, % at 20 µM | actives 0.49% (n = 340,000) | P51684 | CHO-K1 CCR6 PathHunter beta-arrestin, luminescence, CCL20-stimulated;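 active = compounds whose inhibition of the agonist-driven luminescence signal at 20 µM reaches about 50%, limit read from the data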;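 note: cells stimulated with CCL20 at 14 nM final; plate controls were DMSO with CCL20 for no effect and DMSO without agonist for full effect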
# APJ antagonist: antagonists of human APJ apelin receptor; P35414; CHO-K1 APJ beta-arrestin complementation, luminescence; inhibition, % at 20 µM; actives 0.32% (n = 330,000);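 active = inhibition above about 40% at 20 µM, limit read from the data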;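 note: cells challenged with 10 nM apelin-13 agonist together with compound; plate controls were apelin-13 plus DMSO wells for no effect and DMSO wells lacking apelin-13 for full effect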
# EBI2 antag: blocks human EBI2 receptor beta-arrestin signaling. AID 651636. P32249. actives 0.81% (n = 360,000). EBI2 beta-arrestin recruitment, luminescence, 7a,25-OHC stimulated. inhibition, % at 5 µM; in the data active = inhibition above about 38%;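 note: enzyme fragment complementation signal reports receptor beta-arrestin coupling in cells; 0% = agonist plus DMSO wells and 100% = wells without agonist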
# EBI2 conf: EBI2 (human) antagonism, single concentration confirmation; shares compounds with EBI2 antag; EBI2 beta-arrestin luminescence, 7a,25-OHC antagonism; inhibition, % at 5 µM; actives 29% (n = 2,400); AID 651997;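 active = inhibition of at least 50%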
# EBI2 agonist: EBI2 agonism counter-screen; shares compounds with EBI2 antag; EBI2-expressing cells, agonist mode, luminescence, 60 min; 0% vehicle, 100% 7α,25-dihydroxycholesterol control; activation, % at 5 µM; 2,400 tested, under 10 active; AID 652000;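 active = activation of at least 50%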
# bGal counter: inhibits E. coli beta-galactosidase, counter-screen for EBI2 antagonists; shares compounds with EBI2 antag; purified beta-galactosidase, luminescent Galacton Star, 15 min; inhibition, % at 5 µM; actives 1% (n = 2,400); AID 652176;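 active = replicate-average signal at least 3 plate SD below neutral wells, shown as high inhibition, flagging enzyme-inhibiting false positives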;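 note: 0% = DMSO wells with enzyme and 100% = wells lacking enzyme; higher means stronger loss of beta-gal luminescence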
# Starred values were filed as active, the others as inactive; . = no result given. The list is not random: actives were taken first. Their share in the collection is about 1.5%.
SMILES,APJ ag,CXCR6 block,CCR6 antag,APJ antagonist,EBI2 antag,EBI2 conf,EBI2 agonist,bGal counter
COc1ccc([C@H]2CC(=O)C=C(c3ccc(OC)nc3)C2)cc1,-3,-2,10,6,34,.,.,.
Cc1cc(C)c(S(=O)(=O)N2CCN(C(=O)C3COc4ccccc4O3)CC2)c(C)c1 (stereo not given),-2,15,15,15,88*,71*,6,2
CC1=C(C(=O)OCC2CCCO2)C(c2cccc(C(F)(F)F)c2)C2=C(CC(c3ccco3)CC2=O)N1 (stereo not given),-4,7,8,-5,53*,30,0,5
O=C(C(=O)N1CCN(C(=O)c2ccco2)CC1)c1cc2ccccc2o1,.,.,.,.,-8,.,.,.
c1ccc(-c2nnc3sc(-c4ccncc4)nn23)cc1,-5,-5,-7,10,6,.,.,.
Cc1cccc(C)c1-n1nnnc1C(c1ccnc2ccccc12)N1CCN(C(=O)OCc2ccccc2)CC1 (stereo not given),.,11,.,.,41*,36,-1,-14
COC(=O)C[C@H]1CC[C@H](NC(=O)Nc2ccccc2)[C@@H](CO)O1,.,.,.,.,4,.,.,.
CCCCN(C=O)c1c(CC)nc2c(OCc3ccc(Cl)cc3)cccn12,.,-3,.,.,6,.,.,.
Cc1nc(NC(=O)C(C)(C)C)sc1C(=O)Cn1cc(CCCC#N)nn1,.,-4,.,.,-7,.,.,.
O=S(=O)(NC1=NCCC1)c1cccc(NC(=S)Nc2ccc(OC(F)F)cc2)c1,-8,1,12,14,48*,31,-1,-4
COC(=O)c1ccc(Oc2ccc(C(F)(F)F)cn2)cc1,-4,4,6,5,44*,38,2,1
CC1(C(=O)Nc2cccc3ncccc23)CCN1C(=O)Cc1ccc(-c2ccccc2)cc1 (stereo not given),.,-12,.,.,69*,35,-2,-6
COC(=O)CCS(=O)(=O)c1nc(-c2ccccc2)cc(C(F)(F)F)n1,-2,30,11,-9,21,.,.,.
Nc1c(N)c2ccccc2oc1=O,-1,-1,8,6,-13,.,.,.
CSc1ccc(/C=C/C(=O)N2CCN(c3ccccn3)CC2)cc1,-1,-3,10,3,93*,81*,0,-15
Cc1cccc(N2CCN(C(=O)/C=C/c3cccs3)CC2)c1C,-4,2,9,14,85*,58*,-1,-13
CC1CCN(C(=O)CSc2nnc(Cc3cccn3C)n2CCc2ccccc2)CC1,-5,3,-3,15,47*,-3,2,9
Cc1nc(N2CCC(C)CC2)c2c(C)c(C(=O)Nc3ccccc3C(F)(F)F)sc2n1,1,-14,-1,-19,45*,15,0,-10
O=C(NCc1cc(Cl)cc(Cl)c1)c1csc([C@@H]2O[C@H](CO)[C@H](O)[C@H](O)[C@H]2O)n1,.,7,.,.,0,.,.,.
COc1cccc(Sc2nc(-c3ccccc3)ncc2S(C)(=O)=O)c1,-1,5,13,-4,14,.,.,.
NC(N)=N/N=C(\N=Nc1ccccc1)c1cccc2cccnc12,.,0,12,.,5,.,.,.
COc1cc2nc(CN3CCN(S(=O)(=O)c4ccccc4[N+](=O)[O-])CC3)[nH]c(=O)c2cc1OC,.,1,.,.,45*,31,1,4
COc1cc2ccccc2cc1C(=O)Nc1ccc(Cc2ccncc2)cc1,2,-12,24,-2,48*,39,1,1
COC(=O)c1cccc(NC(=O)c2cc3ccccc3o2)c1,-4,1,19,11,44*,32,-1,-2
